Rows were chosen to be rich in hits. Some 2.1% of all compounds tested hit in one or more screens of this group.
PDI inh: blocks human protein disulfide isomerase activity; P07237; PDI insulin aggregation turbidity, A650, 90 min; inhibition, % at 10 µM; 350,000 compounds, 0.052% hits;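 active = mean inhibition across replicates of 30% or more, whatever share of single replicates reach that level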
Target sequence (P07237 whole entry, looked up): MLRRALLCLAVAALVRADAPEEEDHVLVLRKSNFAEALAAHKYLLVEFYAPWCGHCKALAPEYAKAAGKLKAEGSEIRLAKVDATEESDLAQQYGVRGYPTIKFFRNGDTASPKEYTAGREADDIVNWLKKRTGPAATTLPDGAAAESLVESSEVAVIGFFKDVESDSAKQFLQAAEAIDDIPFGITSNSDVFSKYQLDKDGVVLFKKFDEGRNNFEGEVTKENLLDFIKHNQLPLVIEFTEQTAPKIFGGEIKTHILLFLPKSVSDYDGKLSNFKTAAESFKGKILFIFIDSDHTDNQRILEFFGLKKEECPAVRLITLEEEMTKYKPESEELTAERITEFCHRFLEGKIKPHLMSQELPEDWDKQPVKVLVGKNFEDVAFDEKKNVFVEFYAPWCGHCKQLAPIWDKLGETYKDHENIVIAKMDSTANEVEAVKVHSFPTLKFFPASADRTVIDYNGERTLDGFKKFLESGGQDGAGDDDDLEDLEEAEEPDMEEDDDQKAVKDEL
ARNT TACC3 PPI: ARNT/TACC3 interaction disruption; 390,000 compounds, 0.66% hits; Q9Y6A5; AlphaScreen His-ARNT PAS-B/GST-TACC3 binding, luminescence; TACC3 fragment carries E629A point mutation; AID 623870; inhibition, % at 9.99 µM;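 active = mean inhibition of replicates at least 50% and at least half of replicates each reaching 50%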;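 note: 0% = complete ARNT plus TACC3 wells and 100% = ARNT alone without TACC3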
FGF22 binding: binders of recombinant human FGF22 by thermal shift. activity (Tm shift, normalised), % at 9.99 µM. 340,000 compounds, 1.5% hits. SYPRO orange fluorescence; percent of sucrose octasulfate shift, DMSO zero;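 active = mean Tm shift, scaled 0 neutral to 100 positive control, at about 1.3% or above, every replicate too, limit read from the data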
MLL AF4-AF9 inh: MLL-AF4/AF9 protein interaction inhibition | 350,000 compounds, 0.47% hits | P42568 | AID 651704 | AlphaScreen, biotin-AF4 peptide binding to FLAG-AF9 | inhibition, % at 10 µM;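 active = every replicate reaching a set inhibition limit, whatever the replicate mean, cut at about 25% in these data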;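 note: 0% = plate neutral control median and 100% = total signal loss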
ERp5 inh: inhibitors of human ERp5 | ERp5 insulin aggregation, absorbance 650 nm, 90 min | Q15084 | 350,000 compounds, 0.05% hits | inhibition, % at 9.99 µM | AID 651711;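 active = mean replicate inhibition above about 25%, with every replicate also reaching it, limit read from the data, passing the limit was not always enough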
FN deposit inh: fibronectin deposition inhibition; AH1F fibroblasts, Alexa488-fibronectin deposition fluorescence, overnight; 350,000 compounds, 0.086% hits; inhibition, % at 12.6 µM;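 active = mean inhibition across replicates of 30% or more, regardless of how many single replicates reach that level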;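 note: positive control wells lacked labelled fibronectin entirely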
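Material – AH1F fibroblast monolayer, labelled fibronectin deposition · Reagent – labelled fibronectin 24 nM · Timing – 1 h adhesion, overnight exposure · Measured by – fluorescence at 485 nm excitation, 525 nm emission · Read-out – inhibition of fibronectin deposition signal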
Starred values were filed as active, the others as inactive; . = no result shown; ! = not active in a repeat.

SMILES	PDI inh	ARNT TACC3 PPI	FGF22 binding	MLL AF4-AF9 inh	ERp5 inh	FN deposit inh
N#Cc1c(Cl)nsc1NN	4	20	0	51*	-1	.
COc1ccccc1-c1ccc2c(c1)O[C@@H](CN(C)C(=O)c1cccnc1)[C@@H](C)CN([C@H](C)CO)S2(=O)=O	.	-9	0	-1	-1	.
C[C@@H]1CN([C@@H](C)CO)C(=O)c2cc(C3=CCCCC3)cnc2O[C@@H]1CN(C)C(=O)c1ccccn1	.	-4	0	-5	1	-4
Cc1ccc(S(=O)(=O)N(C)C[C@H]2Oc3ncc(-c4ccncc4)cc3C(=O)N([C@@H](C)CO)C[C@@H]2C)cc1	.	-2	0	0	-8	-5
CCN1CCN(C(=O)C(C)Nc2ccc(OC)cc2OC)CC1 (stereo not given)	-2	42*	0	26*	1	-2
c1ccc(-c2nnc(-c3ccccn3)c(-c3ccccn3)n2)nc1	3	.	0	0	2	0
COc1ccc(NC(=O)N(C)C[C@@H]2Oc3cc(-c4ccc(C)cc4)ccc3S(=O)(=O)N([C@@H](C)CO)C[C@H]2C)cc1	.	2	0	4	-2	.
CCC(=O)N1[C@H](CO)[C@@H](c2ccccc2)C12CN(C(=O)CN1CCOCC1)C2	.	.	.	.	.	-4
Cc1cc(C)n(-c2n[nH]c(C)c2[N+](=O)[O-])n1	-1	-4	44*	3	-2	-5
O=C(NCC[C@@H]1CC[C@@H](NC(=O)c2cccnc2)[C@H](CO)O1)Nc1ccc(C(F)(F)F)cc1	.	.	0	26*	7	-4
Cc1n[nH]c(=O)c2c(NC(=O)CSc3nnnn3-c3ccc(O)cc3)oc(C)c12	43*	0	0	0	-10	-9
CCN1CCN(CC(=O)N2N=C(c3cccs3)CC2c2ccc(C)cc2)C(=O)C1=O (stereo not given)	-7	-6	0	-1	-1	-1
COc1cc(C2CC(=O)Oc3c(C(CCN4CCCC(C)C4)c4ccc(N(C)C)cc4)c(OC)cc(OC)c32)cc(OC)c1OC (stereo not given)	0	29	0	39*	5	16
CC(C)(C)CC(C)(C)c1ccc(OCCOCC[N+](C)(C)Cc2ccccc2)cc1	0	8	-1	51*	6	1
c1ccc2c(NCCc3c[nH]c4ccccc34)c3ccccc3nc2c1	7	27	0	44*	3	7
C[C@H](CO)N1C[C@H](C)[C@@H](CN(C)Cc2ccc(-c3ccccc3)cc2)Oc2ccc(NC(=O)Cc3cn(C)c4ccccc34)cc2C1=O	.	.	-1	-1	-1	.
Cc1c(Cl)cnn1CC(=O)NC1C(=O)N2C(C(=O)O)=C(CSc3nnnn3C)CSC12 (stereo not given)	3	-1	43*	1	-2	-5
COCc1cn(CC[C@H]2CC[C@@H](NC(=O)c3ccncc3)[C@@H](CO)O2)nn1	.	-19	0	-2	-3	-15
COCC(=O)N(C)C[C@H]1Oc2ncc(C#C[C@@H](C)O)cc2C(=O)N([C@H](C)CO)C[C@H]1C	.	0	0	-3	2	9
COC(c1ccccc1)c1nnc(CCC(=O)N(C)CCc2ccccc2)o1 (stereo not given)	-4	.	44*	1	1	-4
CC(C)N(Cc1nccn1C)C(=O)CCc1nnc(CCCc2ccccc2)o1	0	2	44*	-1	-10	13
CC(C)NC(=O)N1CC2(C1)[C@@H](c1ccccc1)[C@@H](CO)N2C(=O)C1CCCC1	.	.	1	1	3	5
Cc1nc2nc(C)c(C)nc2nc1C	-5	.	43*	-57	-1	-3
C[C@H]1CCCCO[C@H](CN(C)CC2CC2)[C@@H](C)CN([C@@H](C)CO)C(=O)c2cc(NC(=O)Nc3ccc4c(c3)OCO4)ccc2O1	.	11	0	35*	-2	-4
C[C@H](NC(=O)C[C@H]1C=C[C@@H](NC(=O)C2CCC2)[C@H](CO)O1)c1ccccc1	.	5	0	-10	0	1
CCCC#Cc1cnc2c(c1)C(=O)N([C@@H](C)CO)C[C@@H](C)[C@H](CN(C)C(=O)c1cccnc1)O2	.	-7	.	-2	-1	-9
CN1C(=O)c2cc(NC(=O)c3cccs3)ccc2OC[C@@H]2O[C@H](CC(=O)O)CC[C@@H]21	.	11	0	-2	-1	2

Screens: PubChem, Broad Institute
